Experiments:
Format in all cases: functional
[1] = species: Mus musculus; assay: Compound was evaluated for antineoplastic activity against mice bearing L1210 leukemia.
How it was run: (§1)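 L1210 leukemia was carried and implanted ip in mice as in earlier work. Starting 24 h after implantation, drug was given ip once daily for 6 days across a range of doses, as a Tween 80/saline suspension. Survival was scored as %T/C, the mean survival of treated over control ×100.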

[2] = species: Mus musculus; assay: Compound was evaluated for antineoplastic activity against mice bearing L1210 leukemia. Average change in body weight from onset to termination of therapy..
How it was run: (§2)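 In L1210-bearing mice, dosing was ip once daily for 6 days, beginning 24 h after implantation, with groups of five. The vehicle was a Tween 80/saline suspension. Body weight was recorded, and the read-out was the mean % change in body weight from the start to the end of therapy.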

[3] = test system: Mus musculus; assay: Compound was evaluated for antineoplastic activity against mice bearing […], Optimum effective daily dose administered once daily for 6 consecutive days
How it was run: (§3)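 B16 melanoma tissue was dispersed in serum-free Fischer's medium (1 g per 5 mL), and 0.2 mL was implanted ip per mouse. Starting 24 h after implantation, drug was given ip once daily for 6 days across a range of doses, as a suspension in 20% aq. Tween 80 and isotonic saline. Groups were five mice; vehicle controls were included. %T/C was mean survival time of treated over control ×100.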

[4] = species: Mus musculus; assay: Compound was evaluated for antineoplastic activity against mice bearing B6 melanoma.; how it was run: as §3
[5] = test system: Mus musculus; assay: Compound was evaluated for antineoplastic activity against mice bearing L1210 leukemia. Optimum effective daily dose administered once daily for 6 consecutive days; how it was run: as §1
[6] = species: Mus musculus; assay: Compound was evaluated for antineoplastic activity against mice bearing B16 melanoma; how it was run: as §3
[7] = test system: Mus musculus; assay: Compound was evaluated for antineoplastic activity against mice bearing B16 melanoma, optimum effective daily dose administered once daily for 6 consecutive days; how it was run: as §3
[8] = species: Mus musculus; assay: Compound was evaluated for antineoplastic activity against mice bearing L1210 leukemia. Average change in body weight from onset to termination of therapy; how it was run: as §2
[9] = test system: Mus musculus; assay: Compound was evaluated for antineoplastic activity against mice bearing L1210 leukemia, optimum effective daily dose administered once daily for 6 consecutive days; how it was run: as §1
[10] = species: Mus musculus; assay: Compound was evaluated for antineoplastic activity against mice bearing B16 melanoma.; how it was run: as §3

Structure (SMILES) | T/C [1] [%] | Average change in body weight [2] [%] | OD [3] [mg/kg] | Average change in body weight [4] [%] | T/C [4] [%] | OD [5] [mg/kg] | Average change in body weight [6] [%] | Max T/C [6] [%] | OD [7] [mg/kg] | Average change in body weight [8] [%] | OD [9] [mg/kg] | Average change in body weight [10] [%]
Cc1ccc(S(=O)(=O)N(C)NSc2ccccc2[N+](=O)[O-])cc1 | 151 | 15.5 | 100 | -2 | 99 | 50 |  |  |  |  |  | 
Cc1ccc(S(=O)(=O)N(C)NS(=O)(=O)Cc2ccccc2)cc1 |  |  |  |  |  |  | -2.4 | 172 | 50 | 10.8 | 50 | 
Cc1ccc(S(=O)(=O)N(C)NC(=O)/C=C/c2ccccc2)cc1 | 94 | 14.8 | 150 | 1.8 | 94 | 50 |  |  |  |  |  | 
Cc1ccc(S(=O)(=O)NN(C)S(=O)(=O)c2ccc(C)cc2)cc1 |  |  |  |  |  |  |  |  | 150 | 3.7 | 50 | -2.7
CCS(=O)(=O)NN(C)S(=O)(=O)c1ccc(C)cc1 |  |  |  |  |  |  | -1.1 |  | 50 |  |  | 
Cc1ccc(S(=O)(=O)N(C)NC(=O)c2ccc([N+](=O)[O-])cc2)cc1 | 133 | -6.3 | 50 | 3.9 | 97 | 100 |  |  |  |  |  | 
Cc1ccc(S(=O)(=O)N(C)NS(C)(=O)=O)cc1 |  |  |  |  |  |  | -1.9 |  | 10 | -7.9 | 30 | 
Cc1ccc(S(=O)(=O)N(C)NP(=O)(c2ccccc2)c2ccccc2)cc1 | 100 | 5.8 | 150 | 0.7 | 112 | 50 |  |  |  |  |  | 
Cc1ccc(S(=O)(=O)N(C)NP(=O)(Oc2ccccc2)Oc2ccccc2)cc1 | 99 | 20.9 | 100 | 7.4 | 91 | 150 |  |  |  |  |  | 
Cc1ccc(S(=O)(=O)N(C)NC(=O)c2ccccc2)cc1 | 167 | 7.5 | 150 | 6.8 | 96 | 50 |  |  |  |  |  | 
